From ChEMBL document CHEMBL1157503, “Affinity of 3-acyl substituted 4-quinolones at the benzodiazepine site of GABA(A) receptors” (Bioorg Med Chem, 2008) come the findings set out here.

Structures are written as SMILES.

The nature of assay [1]: Displacement of [3H]flumazenil from GABAA receptor in rat cortical membrane. The format is cell membranes. Put shortly:
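Rat cortex homogenized in Tris-HCl (30 mM, pH 7.4), washed by repeated centrifugation at 27,000g, incubated 30 min at 37 °C, then stored at −20 °C. About 50 µg protein per 0.55 ml assay in Tris-citrate (50 mM, pH 7.1) was incubated with 1 nM ³H-flumazenil for 40 min at 0–4 °C, then filtered on GF/C. Nonspecific binding was set with 1 µM clonazepam.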
Background: Loss of bound radioactivity is the signal in a displacement assay; it reports binding, not function.

Assay [2] is described as follows: Displacement of [3H]flumazenil from human recombinant GABAA alpha-3-beta-2-gamma-2S receptor expressed in HEK293 cells. Format: cell-based. In a few lines:
(§1)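 HEK 293 membranes expressing human α1β2γ2s, α2β2γ2s or α3β2γ2s receptors, about 25 µg protein per 0.55 ml assay in Tris-citrate (50 mM, pH 7.1). Incubated with 1 nM ³H-flumazenil (final) for 40 min at 0–4 °C, then GF/C filtration and ice-cold washes. Nonspecific binding was set with 1 µM clonazepam. […] Mean ± SD of three determinations.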

Assay [3] addresses T1, GABA-A receptor; alpha-1/beta-2/gamma-2 (Homo sapiens, UniProt P14867+P18507+P47870).
T1 sequence (P14867 whole entry): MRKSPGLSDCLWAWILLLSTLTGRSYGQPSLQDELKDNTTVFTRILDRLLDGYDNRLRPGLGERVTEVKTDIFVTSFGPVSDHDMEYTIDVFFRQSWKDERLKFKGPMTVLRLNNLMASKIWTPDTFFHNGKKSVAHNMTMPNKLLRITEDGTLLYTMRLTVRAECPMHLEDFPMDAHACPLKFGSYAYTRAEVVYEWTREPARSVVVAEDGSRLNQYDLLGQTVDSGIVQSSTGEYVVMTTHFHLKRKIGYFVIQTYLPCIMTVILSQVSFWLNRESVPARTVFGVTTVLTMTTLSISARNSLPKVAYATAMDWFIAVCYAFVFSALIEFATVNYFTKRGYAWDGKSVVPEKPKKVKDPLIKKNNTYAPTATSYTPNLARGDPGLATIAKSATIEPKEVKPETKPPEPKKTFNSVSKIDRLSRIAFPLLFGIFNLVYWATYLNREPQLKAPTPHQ
T1 sequence (P47870 whole entry): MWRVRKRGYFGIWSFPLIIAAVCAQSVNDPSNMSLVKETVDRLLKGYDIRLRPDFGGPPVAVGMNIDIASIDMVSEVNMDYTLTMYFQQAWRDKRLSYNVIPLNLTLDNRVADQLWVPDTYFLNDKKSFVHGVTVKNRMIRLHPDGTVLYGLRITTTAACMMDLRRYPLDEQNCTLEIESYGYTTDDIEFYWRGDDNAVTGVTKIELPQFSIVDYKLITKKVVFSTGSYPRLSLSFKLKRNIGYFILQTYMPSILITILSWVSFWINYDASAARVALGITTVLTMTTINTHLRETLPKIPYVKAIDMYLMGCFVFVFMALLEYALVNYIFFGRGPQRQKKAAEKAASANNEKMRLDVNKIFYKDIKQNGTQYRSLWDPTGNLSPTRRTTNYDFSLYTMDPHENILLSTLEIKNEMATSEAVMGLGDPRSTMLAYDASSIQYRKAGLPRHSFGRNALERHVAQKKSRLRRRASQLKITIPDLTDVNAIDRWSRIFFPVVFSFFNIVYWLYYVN
T1 sequence (P18507 whole entry): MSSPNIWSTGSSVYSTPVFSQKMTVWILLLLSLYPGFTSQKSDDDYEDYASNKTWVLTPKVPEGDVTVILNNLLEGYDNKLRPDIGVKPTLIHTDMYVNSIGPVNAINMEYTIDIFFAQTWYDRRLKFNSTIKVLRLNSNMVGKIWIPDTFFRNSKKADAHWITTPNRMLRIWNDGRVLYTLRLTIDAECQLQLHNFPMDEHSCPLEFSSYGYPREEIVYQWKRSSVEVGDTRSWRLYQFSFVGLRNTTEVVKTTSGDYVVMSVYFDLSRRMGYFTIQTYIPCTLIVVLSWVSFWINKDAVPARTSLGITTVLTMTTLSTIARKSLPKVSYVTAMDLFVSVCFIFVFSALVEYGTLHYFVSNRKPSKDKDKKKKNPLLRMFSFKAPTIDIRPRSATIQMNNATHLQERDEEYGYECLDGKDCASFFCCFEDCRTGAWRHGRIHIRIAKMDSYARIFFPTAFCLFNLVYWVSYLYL
In words: Displacement of [3H]flumazenil from human recombinant GABAA alpha-1-beta-2-gamma-2S receptor expressed in HEK293 cells. The format is cell-based. Put shortly:
as §1

Assay [4] is filed under the species Homo sapiens. Briefly: Selectivity ratio of Ki for human recombinant GABAA alpha-3-beta-2-gamma-2S receptor to Ki for human recombinant GABAA alpha-1-beta-2-gamma-2S receptor. In a few lines:
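Ratio of the Ki at human α3β2γ2s to the Ki at human α1β2γ2s, both from ³H-flumazenil (1 nM) displacement in HEK 293 membranes (40 min, 0–4 °C, 1 µM clonazepam nonspecific).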

Assay [5] is filed under the species Homo sapiens. In words: Selectivity ratio of Ki for human recombinant GABAA alpha-2-beta-2-gamma-2S receptor to Ki for human recombinant GABAA alpha-1-beta-2-gamma-2S receptor. In a few lines: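 Displacement of 1 nM [3H]flumazenil from HEK 293 membranes expressing human α2β2γ2s or α1β2γ2s receptors (about 25 µg protein per 0.55 ml), in 50 mM Tris-citrate pH 7.1, 40 min at 0–4 °C. Filtered on glass fibre. Nonspecific binding with 1 µM clonazepam. IC50 from 4–6 concentrations. […] Ratio is Ki α2/Ki α1.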

Assay [6] is described as follows: Displacement of [3H]flumazenil from human recombinant GABAA alpha-2-beta-2-gamma-2S receptor expressed in HEK293 cells. Format: cell-based. In a few lines:
as §1

One may read the Ki as a measure of affinity in units of concentration, obtained from inhibition or displacement. In assay [1], `CCc1ccc2[nH]cc(C(=O)CCC(C)(C)C)c(=O)c2c1` came in with a Ki of 19 nM.
Turning to `CCCCC(=O)c1c[nH]c2ccc(Cc3ccccn3)cc2c1=O`, the Ki in assay [2] came out at 2.2 nM; in assay [3], 0.14 nM; in assay [1], 0.23 nM. In addition, the Ratio Ki in the assay filed under Homo sapiens [4] is 16.
For the molecule `CCCCC(=O)c1c[nH]c2ccc(Cc3ccc4ccccc4c3)cc2c1=O`, the Ratio Ki came out at 8 in the assay listed under Homo sapiens [5] and 3 in the assay filed under Homo sapiens [4]. In addition, the Ki amounted to 8.8 nM in assay [2], 2.7 nM in assay [3], 22 nM in assay [6] and 1.3 nM in assay [1].
With `CCOC(=O)c1cnc2ccc(CC)cc2c1O`, the Ki amounted to 52 nM in assay [2], 5.9 nM in assay [3] and 20 nM in assay [1]. The Ratio Ki in the assay listed under Homo sapiens [4] was 9.
Turning to `CCc1ccc2[nH]cc(C(=O)CC3CCCC3)c(=O)c2c1`, the figures for the Ratio Ki in the assay filed under Homo sapiens [5] and in the assay filed under Homo sapiens [4] were 6 and 15, respectively. For the same molecule, the Ki in assay [2] was determined as 74 nM; in assay [3], 5.1 nM; in assay [6], 31 nM; in assay [1], 7.9 nM.
As for `CCCCC(=O)c1c[nH]c2ccc([N+](=O)[O-])cc2c1=O`, in assay [1], the Ki was 0.87 nM.
Still for that read-out and setting: for `CCc1ccc2[nH]cc(C(=O)Cc3ccccc3)c(=O)c2c1` the value was 69 nM.
On to `CCCCC(=O)c1c[nH]c2ccc(-c3ccccc3)cc2c1=O`, for which the affinity in assay [1] corresponds to a Ki of 28 nM.
Regarding `CCOC(=O)c1c[nH]c2ccc(Cc3ccccc3)cc2c1=O`, the Ki in assay [2] was 7.2 nM; in assay [1], 1.4 nM. Further, the Ratio Ki in the assay filed under Homo sapiens [4] amounted to 27.
`O=C(CC1CCCC1)c1c[nH]c2ccc(Cc3ccccc3)cc2c1=O`: the Ki in assay [2] was determined as 13 nM; in assay [3], 0.51 nM; in assay [1], 1 nM. Also, in the assay listed under Homo sapiens [4], the Ratio Ki came to 25.
Take `CCCCC(=O)c1c[nH]c2ccc(Cc3cccnc3)cc2c1=O`: the Ki was 2.2 nM in assay [2], 0.12 nM in assay [3] and 0.27 nM in assay [1]. The Ratio Ki in the assay filed under Homo sapiens [4] stood at 18.
Molecule `CCCCC(=O)c1c[nH]c2ccc(Br)cc2c1=O` registered a Ki in assay [1] of 0.54 nM.
With `CCCCC(=O)c1c[nH]c2ccc(CCc3ccccc3)cc2c1=O`, the Ratio Ki in the assay filed under Homo sapiens [5] worked out at 3; in the assay filed under Homo sapiens [4], 2. For the same molecule, the Ki in assay [2] was 1.1 nM; in assay [3], 0.53 nM; in assay [6], 1.7 nM; in assay [1] it was 0.42 nM.
As for `O=C(CC1CCCC1)c1c[nH]c2ccc(Cc3cccnc3)cc2c1=O`, the Ki in assay [2] came to 23 nM; in assay [3] it was 0.88 nM; in assay [1], 1.5 nM. The Ratio Ki in the assay listed under Homo sapiens [4] was 26.
For the molecule `CCCCC(=O)c1c[nH]c2ccc(CC)cc2c1=O`, the Ratio Ki in the assay listed under Homo sapiens [5] came out at 4; in the assay filed under Homo sapiens [4], 7. The Ki in assay [2] was determined as 2.8 nM; in assay [3], 0.38 nM; in assay [6], 1.6 nM; in assay [1], 0.9 nM.
For `CCc1ccc2[nH]cc(C(=O)CCC(C)C)c(=O)c2c1`, the Ki in assay [1] is 2.5 nM.
For the molecule `CCCC(=O)c1c[nH]c2ccc(Cc3ccccc3)cc2c1=O`, the Ratio Ki in the assay listed under Homo sapiens [5] worked out at 7; in the assay filed under Homo sapiens [4], 13. The Ki worked out at 1.56 nM in assay [2], 0.12 nM in assay [3], 0.81 nM in assay [6] and 0.22 nM in assay [1].
With `CCCCC(=O)c1c[nH]c2ccc(Cc3ccncc3)cc2c1=O`, the Ratio Ki in the assay listed under Homo sapiens [5] turned out to be 7; in the assay filed under Homo sapiens [4] it was 5. For the same molecule, the Ki in assay [2] came to 2.1 nM; in assay [3], 0.39 nM; in assay [6], 2.7 nM; in assay [1] it was 0.53 nM.
On to `CCc1ccc2[nH]cc(C(=O)CC(C)CC)c(=O)c2c1` (stereo unspecified), for which, in assay [1], the affinity, expressed as Ki, was 18 nM.
Consider `CCCCC(=O)c1c[nH]c2ccc(CCCc3ccccc3)cc2c1=O`, for which the Ratio Ki turned out to be 5 in the assay listed under Homo sapiens [5] and 4 in the assay listed under Homo sapiens [4]. Besides, the Ki in assay [2] was determined as 14.3 nM; in assay [3], 3.2 nM; in assay [6], 16 nM; in assay [1], 2.5 nM.
Regarding `CCCCC(=O)c1c[nH]c2ccccc2c1=O`, the Ki in assay [2] worked out at 9.2 nM; in assay [3], 0.97 nM; in assay [1], 2.2 nM. In the assay filed under Homo sapiens [4], the Ratio Ki amounted to 9.
On to `CCOC(=O)c1cnc2ccc(Cc3ccccc3)cc2c1O`, for which, in assay [3], the Ki came out at 0.27 nM.
The molecule `CCc1ccc2[nH]cc(C(=O)CC3CCCCC3)c(=O)c2c1` registered a Ki in assay [1] of 30 nM.
For the molecule `CCCCC(=O)c1c[nH]c2ccc(Cc3ccccc3)cc2c1=O`, the Ratio Ki in the assay listed under Homo sapiens [5] was found to be 3; in the assay filed under Homo sapiens [4], 5. For the same molecule, the Ki was determined as 0.61 nM in assay [2], 0.12 nM in assay [3], 0.4 nM in assay [6] and 0.17 nM in assay [1].
On to `CCCCCC(=O)c1c[nH]c2ccc(CC)cc2c1=O`, for which affinity in assay [1] was put at a Ki of 0.98 nM.
Regarding `CCCCCCC(=O)c1c[nH]c2ccc(CC)cc2c1=O`, the Ki in assay [1] amounted to 2.1 nM.
